Measured values from ChEMBL document CHEMBL1144993, “Imidazoline binding sites (IBS) profile modulation: key role of the bridge in determining I1-IBS or I2-IBS selectivity within a series of 2-phenoxymethylimidazoline analogues” (J Med Chem, 2003).

Assays:
[1] = biological target: Imidazoline I2 binding site (Oryctolagus cuniculus); experiment: Displacement of [3H]idazoxan from imidazoline receptor I-2 of rabbit kidney membranes
[2] = biological target: T1, Adrenergic receptor alpha-2 (Rattus norvegicus, UniProt P22086+P19328+P22909); experiment: Displacement of [3H]clonidine from rat cortex membrane Alpha-2 adrenergic receptors
T1 sequence (P22086 whole entry): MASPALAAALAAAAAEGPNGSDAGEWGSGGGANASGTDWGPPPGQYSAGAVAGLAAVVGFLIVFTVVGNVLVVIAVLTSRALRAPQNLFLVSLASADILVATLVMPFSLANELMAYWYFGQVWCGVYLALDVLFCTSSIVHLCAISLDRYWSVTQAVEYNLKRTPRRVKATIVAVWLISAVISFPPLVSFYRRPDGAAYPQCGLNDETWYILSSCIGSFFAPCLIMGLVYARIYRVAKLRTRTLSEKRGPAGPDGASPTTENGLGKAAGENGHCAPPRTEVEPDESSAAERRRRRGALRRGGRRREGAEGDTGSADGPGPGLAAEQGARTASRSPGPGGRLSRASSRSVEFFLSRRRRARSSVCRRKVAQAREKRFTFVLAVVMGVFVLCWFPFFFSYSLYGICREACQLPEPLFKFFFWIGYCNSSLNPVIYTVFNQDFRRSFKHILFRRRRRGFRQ
T1 sequence (P19328 whole entry): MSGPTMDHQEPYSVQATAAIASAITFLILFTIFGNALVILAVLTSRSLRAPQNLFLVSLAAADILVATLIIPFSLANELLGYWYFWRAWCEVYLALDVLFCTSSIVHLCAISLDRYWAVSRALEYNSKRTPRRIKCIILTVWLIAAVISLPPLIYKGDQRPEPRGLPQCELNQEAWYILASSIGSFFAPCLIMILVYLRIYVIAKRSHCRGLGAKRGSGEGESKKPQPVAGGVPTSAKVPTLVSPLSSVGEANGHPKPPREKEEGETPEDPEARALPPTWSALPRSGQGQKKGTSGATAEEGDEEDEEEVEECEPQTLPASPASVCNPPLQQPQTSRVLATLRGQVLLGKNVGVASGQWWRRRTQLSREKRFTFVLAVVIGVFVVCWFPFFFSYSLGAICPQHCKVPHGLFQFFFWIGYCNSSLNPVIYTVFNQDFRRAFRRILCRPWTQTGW
T1 sequence (P22909 whole entry): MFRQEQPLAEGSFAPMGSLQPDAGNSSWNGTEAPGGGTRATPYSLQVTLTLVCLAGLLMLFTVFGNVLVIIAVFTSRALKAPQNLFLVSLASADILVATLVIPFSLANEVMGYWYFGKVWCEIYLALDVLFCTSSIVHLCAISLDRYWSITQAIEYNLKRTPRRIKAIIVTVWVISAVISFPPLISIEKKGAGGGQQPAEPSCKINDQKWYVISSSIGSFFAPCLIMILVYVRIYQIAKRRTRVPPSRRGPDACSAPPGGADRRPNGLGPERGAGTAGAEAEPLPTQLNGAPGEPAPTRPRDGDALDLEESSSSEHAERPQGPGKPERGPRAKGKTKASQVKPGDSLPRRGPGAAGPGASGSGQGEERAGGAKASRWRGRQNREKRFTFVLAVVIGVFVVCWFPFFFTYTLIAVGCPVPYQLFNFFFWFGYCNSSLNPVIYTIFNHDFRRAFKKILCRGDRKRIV
Summary of the method: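 Rat cerebral cortex membranes (200 μg protein) incubated with 5 nM [3H]-clonidine and 10–12 competitor concentrations in 50 mM Tris-HCl pH 7.4, 45 min at 25 °C. Nonspecific binding with 10 μM phentolamine. GF/B filtration, scintillation counting, triplicate points.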

[3] = Relative binding to imidazoline I1 and imidazoline I2 binding sites ([…])
[4] = Relative binding to imidazoline I1 and alpha-2 adrenergic receptors ([…])
[5] = Relative binding to imidazoline I2 and alpha-2 adrenergic receptors ([…])
[6] = Relative binding to imidazoline I2 and imidazoline I1 binding sites ([…])
[7] = Displacement of [125I]p-iodoclonidine from imidazoline receptor I-1 in rat pheochromocytoma cells
Oryctolagus cuniculus [8] = experiment: Heart rate during 15 minute pretreatment with intracisternal compound administration; type: functional
Summary of the method: (§1)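 Male normotensive Zika rabbits (2.5–3.5 kg), pentobarbitone 40 mg/kg iv anesthesia, 38 °C, tracheotomized, pancuronium 1 mg/kg iv, ventilated. Test drug given intracisternally as 0.2 mL after equal CSF removal, total 300 μg/kg; vehicle group 100 μL saline ic. Clonidine 10 μg/kg iv 15 min later. MAP = diastolic + 1/3 pulse pressure; HR from pressure signal. Mean ± SEM, n = 4–5; repeated-measures ANOVA.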

Oryctolagus cuniculus [9] = experiment: Heart rate following 15 minute pretreatment with intracisternal compound administration and 10 ug/kg iv clonidine; type: functional
Summary of the method: as §1

Oryctolagus cuniculus [10] = experiment: Mean arterial pressure following 15 minute pretreatment with intracisternal compound administration and 10 ug/kg iv clonidine; type: functional, Artery
Summary of the method: as §1

Oryctolagus cuniculus [11] = experiment: Mean arterial pressure during 15 minute pretreatment with intracisternal compound administration; type: functional, Artery
Summary of the method: as §1

Q: With C[C@@H](CC1=NCCN1)c1ccccc1 as the molecule, how does the “Log Ki” value [1] read?
A: Its value is -7.

Q: What about the “Log Ki” value [2] of the same molecule?
A: Its value is -5.8.

Q: With C(=C\c1ccccc1)/C1=NCCN1 as the molecule, how does the Ratio [3] read?
A: The Ratio was 0.1.

Q: And the Ratio [4]?
A: Its Ratio is 741.

Q: What about the Ratio [5] of the same molecule?
A: The Ratio was 7410.

Q: And the Ratio [6]?
A: The Ratio was 10.

Q: With c1ccc([C@@H]2C[C@H]2C2=NCCN2)cc1 as the molecule, how does the “Log Ki” value [7] read?
A: The value was -6.46.

Q: Which results are given for CC(CC1=NCCN1)c1ccccc1 (stereo not given)?
A: Log Ki [1]: -6.91; Log Ki [2]: -5.93

Q: What does the source list for c1ccc(CCC2=NCCN2)cc1 [PHENYZOLINE]?
A: Ratio [3]: 0.0007; Log Ki [1]: -8.6; Ratio [4]: 0.54; Ratio [5]: 794; Ratio [6]: 1480; Log Ki [2]: -5.7

Q: With C[C@H](Cc1ccccc1)C1=NCCN1 as the molecule, how does the “Log Ki” value [2] read?
A: Its value is -5.4.

Q: For c1ccc(C2CC2C2=NCCN2)cc1 (stereo not given), which “Log Ki” value [7] is on record?
A: Its value is -7.76.

Q: With C[C@H](CC1=NCCN1)c1ccccc1 as the molecule, how does the “Log Ki” value [1] read?
A: The value was -5.6.

Q: What about the “Log Ki” value [2] of the same molecule?
A: The value was -5.9.

Q: With C[C@@H](Cc1ccccc1)C1=NCCN1 as the molecule, how does the “Log Ki” value [2] read?
A: The value was -5.3.

Q: For CC(Oc1ccccc1)C1=NCCN1 (stereo not given), which Ratio [3] is on record?
A: Its Ratio is 8.71.

Q: What about the Ratio [4] of the same molecule?
A: The Ratio was 0.32.

Q: What about the Ratio [5] of the same molecule?
A: The Ratio was 0.04.

Q: And the Ratio [6]?
A: The Ratio was 0.11.

Q: Which Heart rate (Oryctolagus cuniculus [8]) does the source give for CC(Cc1ccccc1)C1=NCCN1 (stereo not given) here?
A: Its Heart rate is 363 beats min-1.

Q: And the Heart rate (Oryctolagus cuniculus [9])?
A: Its Heart rate is 355 beats min-1.

Q: What about the MAP (Oryctolagus cuniculus [10]) of the same molecule?
A: The MAP was 91 mmHg.

Q: And the “Log Ki” value [2]?
A: The value was -5.45.

Q: And the MAP (Oryctolagus cuniculus [11])?
A: The MAP was 99 mmHg.

Q: With c1ccc([C@H]2C[C@@H]2C2=NCCN2)cc1 as the molecule, how does the “Log Ki” value [7] read?
A: Its value is -7.93.
